Source: PubChem BioAssay (several laboratories)
TAG inh: inhibitors of triacylglycerol accumulation. H9c2 cells, Nile Red lipid (TAG) fluorescence; cells loaded with 200 µM oleic acid. inhibition, % at 12.5 µM. hit rate 0.66% among 230,000;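 active = pattern-corrected inhibition of lipid staining of at least 50% with the nuclear-stain viability signal not falling by more than 50%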;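 note: 0% = DMSO wells and 100% = triacsin C control wells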
STAT3 inh: inhibitors of IL-6 induced STAT3 signaling | U3A cells, IL-6 STAT3-luciferase reporter, luminescence; host cell line lacks STAT1 | hit rate 0.89% among 190,000 | inhibition, % at 5.5 µM;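 active = inhibition above the mean inhibition across all screened compounds plus 3 SD, cut at about 44% in these data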;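 note: 0% = DMSO only wells and 100% = 100 µM nifuroxazide control wells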
Platelet DG rel: platelet dense granule release activity; human platelet-rich plasma, SFLLRN dense granule ATP release, luminescence; inhibition, %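 (compounds screened at 7.5 µM in platelet-rich plasma)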; hit rate 0.22% among 300,000; AID 1663;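 active = mean replicate score, as percent of positive control, at or above 50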
PPC-1+TRAIL kill: compounds killing PPC-1 cancer cells with TRAIL present (potentiator screen, no TRAIL-free arm); PPC-1 cells + TRAIL, ATPLite viability luminescence; cell killing (% activity), % at 4 µM or 5 µM; hit rate 0.41% among 220,000;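 active = cell killing above 50% in the first pass at 4 µM, then a duplicate retest at 5 µM averaging 50% or more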;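 note: plate controls were cells with TRAIL plus DMSO for no effect and medium-only wells lacking cells for full effect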
STAT1 blocker: STAT1 signaling inhibition. hit rate 0.35% among 200,000. inhibition, % at 5.5 µM. NIH 3T3 STAT1-luciferase reporter, IFN-gamma, luminescence;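 active = inhibition above a set limit, the mean inhibition across all tested compounds plus 3 SD, cut at about 34% in these data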;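 note: 0% = IFN-gamma with DMSO and 100% = IFN-gamma with 300 µM nifuroxazide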
Lipid droplet: hepatic lipid droplet formation modulation | AML12 mouse hepatocytes, oleate lipid droplets, BODIPY imaging | inhibition, % at 6.5 µM | hit rate 0.4% among 240,000 | AID 1656;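 active = lipid droplet intensity inhibited by at least 50%, with more than 500 cells counted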
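Assay system: AML12 hepatocytes (mouse); Probe or stimulus: oleic acid at 100 µM to induce lipid droplet formation; Dosing: compound at 6.5 µM only; Schedule: compound with oleate, overnight; Detection: fluorescence imaging, 20x objective, two fields per well; Measure: % inhibition of lipid droplet signal.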
* hit, by the source's call; i = inactive; ? = inconclusive; / = not tested or not shown. Rows were chosen to be rich in hits. Some 1.5% of all compounds tested hit in one or more screens of this group.

SMILES	TAG inh	STAT3 inh	Platelet DG rel	PPC-1+TRAIL kill	STAT1 blocker	Lipid droplet
CN1C(=O)C(O)(CC(=O)c2ccccn2)c2cc(Br)ccc21 (stereo unspecified)	53*	4	-4	-8	1	2
COc1ccccc1CNC(=O)/C=C/c1ccc(Br)o1	51*	6	13	0	1	2
NC(COCc1ccccc1)c1csc(Nc2ccc(C(=O)c3ccccc3)cc2)n1 (stereo unspecified)	-16	/	/	/	/	/
N=C1CCCC1C(=S)SCCC(N)=O (stereo unspecified)	4	/	/	/	/	/
Cc1[nH]cnc1C(=O)N/N=C/c1c(Cl)cccc1Cl	/	/	72*	/	/	/
CC(C)CC1C(=O)N(Cc2cn(CC3CCCCC3)nn2)CCS(=O)(=O)N1Cc1ccc(-c2cccc(CO)c2)cc1 (stereo unspecified)	19	/	/	/	/	/
COc1ccc(-c2nc(N/N=C(\C)c3ccc(O)cc3)c3ccccc3n2)cc1	55*	/	3	44	/	6
CCCCCCCCNc1ncnc2ccccc12	/	89*	-3	6	28	-88
CCN1C(=O)Nc2cccc3cccc1c23	28	/	59*	/	/	/
CCCc1cc(=O)oc2cc(OCC(=O)N3CCc4ccccc43)ccc12	/	0	74*	6	3	/
O=C(C(=O)N(Cc1ccccc1)Cc1ccccc1)c1c(-c2ccccc2)[nH]c2ccccc12	-1	/	/	/	/	/
CCOc1ccc(S(=O)(=O)N2CCC(C(=O)Nc3ccccc3N3CCCC3)CC2)cc1	0	/	/	/	/	/
CCOc1ccc(NC(=O)COc2ccc(C(=O)NCc3cccc(OC)c3)cc2OC)cc1	6	/	/	/	/	/
O=C(NCC(=O)N1CCN(Cc2ccccc2)CC1)c1ccc(Br)o1	/	/	5	/	/	3
CC1(c2ccccc2)NC(=O)N(CC(=O)N2CCN(S(=O)(=O)c3ccccc3[N+](=O)[O-])CC2)C1=O (stereo unspecified)	17	/	57*	/	/	-1
Cc1ccc(O)c(NC(=O)C2=CC(c3cccs3)=NS(=O)(=O)N2C)c1	-12	/	16	/	/	?
C[C@H]1Cn2cnc(C(=O)Nc3ccccc3)c2C(=O)N1	16	/	/	/	/	/
CSC1=C(C#N)C(c2ccccc2Cl)C2=C(N1)c1ccccc1C2=O (stereo unspecified)	33	-1	3	3	4	/
CC(C)(C)c1ccc(CN2N=Nc3ccccc3S2(=O)=O)cc1	51*	-9	16	18	0	/
CC1(C)CC(Cc2cccc(C(F)(F)F)c2)N(C(=O)OC(C)(C)C)C1 (stereo unspecified)	-16	/	/	/	/	/
CN(C)S(=O)(=O)c1ccc(Cl)c(NC(=O)COC(=O)CNS(=O)(=O)c2c(F)cccc2F)c1	5	/	/	/	/	/
CC(=O)n1cc(N(C(=O)CCl)c2ccc(C)cc2)c2ccccc21	65*	/	8	38	/	6
CCN(CC(=O)Nc1c(F)cccc1F)C(=O)c1ccc(OC)c(S(=O)(=O)NC2CCCC2)c1	15	/	/	/	/	/
COC(=O)c1sc(NC(=O)c2cc(-c3ccccc3)nc3ccccc23)c(C#N)c1C	0	49*	-52	17	7	/
O=C(NCc1nnnn1-c1ccc(F)cc1)c1ccc(S(=O)(=O)N2CCOCC2)cc1	12	/	/	/	/	/
SMILES	TAG inh	STAT3 inh	Platelet DG rel	PPC-1+TRAIL kill	STAT1 blocker	Lipid droplet
CC1(C(=O)NS(=O)(=O)c2ccccc2C(F)(F)F)CCN1C(=O)CC1CCCC1 (stereo unspecified)	-4	/	/	/	/	/
O=C(CCNS(=O)(=O)c1ccc(F)cc1)N1CCN(c2ncccn2)CC1	2	/	/	/	/	/
COc1ccc(N2C(=O)CC2(/C=C/c2ccccc2OC)C(=O)NC2CCCC2)cc1 (stereo unspecified)	9	-1	-6	4	3	27
O=C1c2ccccc2C(=O)N1OS(=O)(=O)c1ccc(F)cc1	/	/	60*	/	/	0
Cc1ccc2nc(Cl)c(/C=N/NC(=O)[C@H]3C[C@@H]3c3ccccc3)cc2c1	30	-4	0	11	-6	105*
C[C@H](CO)N1C[C@H](C)[C@@H](CN(C)Cc2ccccn2)Oc2ncc(-c3ccccc3)cc2C1=O	20	/	/	/	/	/
CCCCCCn1c(=O)n2n(c1=O)C[C@]1(OC(=O)NCc3ccco3)CN(S(=O)(=O)c3ccc(C)cc3)C[C@]1(O)C2	-2	/	/	/	/	/
Cc1ccc(Cl)c(OCC(=O)Nc2ccccc2C(=O)NC2CC2)c1	22	/	53*	/	/	0
Cc1nnc(NC(=O)CSc2cn(CCNC(=O)c3ccccc3)c3ccccc23)s1	6	0	58*	6	-7	27
COc1ccc([C@H]2CC(=O)C=C(c3ccc(Cl)cc3C)C2)cc1	-14	/	/	/	/	/
Cc1ccc2nc(-c3ccc(NS(=O)(=O)c4ccc(F)cc4)cc3)sc2c1	-4	-5	3	26	-60	-16
CN=c1scc(-c2ccccc2F)n1/N=C/c1ccc(O)c(O)c1O	22	50*	77*	47	87*	-4
CCOc1ccc(N2C(=O)CC(Sc3nc4ccc(OCC)cc4s3)C2=O)cc1 (stereo unspecified)	-5	2	56*	/	-3	/
CC[n+]1c(/C=C2/C=C(C)CC(C)(C)C2)sc2ccc(OC)cc21	/	58*	3	10	26	/
O=C1CCCC/C1=C/Nc1cccc(C(F)(F)F)c1	-21	12	3	32	-27	1
O=C(COC(=O)CCC(=O)c1ccc(F)cc1)Nc1cccc(S(=O)(=O)N2CCCC2)c1	-5	/	59*	12	/	1
O=C(Nc1nccs1)c1ccccn1	2	20	-1	-10	-27	8
O=C1/C(=C/c2ccccn2)COc2ccccc21	-7	4	-1	5	3	3
COc1ccc(C(=O)O/N=C(\N)c2ccccc2)cc1	/	/	67*	/	/	4
CCC(=O)N1CCCC1(C)C(=O)Nc1cc(OC)ccc1OC (stereo unspecified)	10	/	/	/	/	/
Cc1ccc(-n2c(SCC(=O)NCC3CCCO3)nc3n[nH]c(C)c3c2=N)cc1Cl (stereo unspecified)	27	45*	2	27	6	14
Cc1occc1C(=O)N/N=C/c1ccc(-c2ccccc2)cc1	/	/	93*	/	/	-8
CN=c1scc(-c2ccccc2F)n1/N=C/c1ccc[nH]1	-6	110*	31	44	97*	11
COC(=O)c1sc(NC(=O)c2c(C)noc2C)nc1C	2	/	53*	/	/	-2
O=C(N/N=C/c1cccs1)c1ccc2c(c1)OCO2	/	7	1	59*	-32	17
SMILES	TAG inh	STAT3 inh	Platelet DG rel	PPC-1+TRAIL kill	STAT1 blocker	Lipid droplet
COc1ccc(-c2cn3cc(C)ccc3n2)cc1Br	/	23	10	87*	-84	10
CN1CCN(c2ccccc2NC(=O)c2ccc([N+](=O)[O-])o2)CC1	54*	/	2	/	/	0
CCCCOCCOC(=O)C1OC1(C)c1ccccc1 (stereo unspecified)	-1	/	/	/	/	/
O=c1[nH]c2cnn(-c3ccccc3)c2c(=O)n1O	5	/	/	/	/	/
C=Cc1ccc(CC2(C)C(=O)Nc3ccc(-c4cccnc4)cc32)cc1 (stereo unspecified)	-27	/	/	/	/	/
CCOc1ccc(S(=O)(=O)NCc2cccnc2)cc1NC(=O)c1ccccc1	8	/	/	/	/	/
Cc1cc(NC(=O)CSc2nnc3ccc(-c4ccccc4)nn23)no1	0	/	/	/	/	/
COc1ccc(C2=Nn3c(nnc3-c3ccccc3OC)SC2)cc1OC	60*	-54	11	-9	6	/
